# High-throughput results (PubChem BioAssay)
# DDE Tn7 FP inh – inhibitors of Tn7 peptide binding to human fibrin DD(E). FP displacement of FITC-Tn7 peptide from fibrin DD(E); 0% = median of compound wells per plate. hit rate 0.13% among 370,000. P02675. inhibition, % at 8.3 µM;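 active means inhibition above the mean of compounds falling within the control limits plus 3 SD of them, cut at about 14% in these data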;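 further: 0% = plate median of compound wells and 100% = 10 µM Aha-Tn7 peptide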
#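 Assay system: human fibrin DD(E) protein / Input: 2 µM fibrin DD(E) / Benchmarks: high control of 10 µM Aha-Tn7 peptide / Measured by: fluorescence polarization of the labelled Tn7 tracer / Medium: Tris buffer with calcium and detergent, pH 7.8 / Timing: 10 min compound pre-incubation, 3 h probe incubation at room temperature / Repeats: one replicate per compound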
# ADAM10 inh – ADAM10 inhibition, QFRET primary screen. recombinant ADAM10, EDANS/DABCYL FRET peptide cleavage, 3 h. inhibition, % at 7 µM. hit rate 0.62% among 370,000. AID 720582;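 active means inhibition above a per-campaign cutoff equal to the mean of compounds falling between control-based bounds plus 3 SD, cut at about 20% in these data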;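 further: 0% = DMSO wells while the 100% control is not disclosed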
# DDE Tn6 FP inh – disrupts Tn6 cyclic peptide binding to fibrin D-Dimer-E complex; Fibrin DD(E) TRITC-Tn6 fluorescence polarization displacement; inhibition, % at 8.3 µM; hit rate 0.21% among 370,000; AID 720509;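 active means inhibition above a per-campaign cutoff: mean of compounds within control limits plus 3 SD, cut at about 15% in these data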;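 further: 0% = median of all compound wells on the plate and 100% = blocking peptide control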
# PLC-beta3 inh – blocks human PLC-beta3 enzyme activity; AID 720704; hit rate 0.18% among 370,000; Purified PLC-beta3, fluorogenic substrate, fluorescence; inhibition, % at 12.2 µM;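 further: 0% = median of compound wells on plate and 100% = full blocker control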
# ADAM17 inh – inhibits human ADAM17; P78536; recombinant ADAM17, EDANS/DABCYL FRET peptide cleavage; inhibition, % at 6.95 µM; hit rate 0.83% among 370,000; AID 720648;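 active means inhibition above the mean of compounds lying between control limits plus 3 SD, set per campaign, cut at about 8.5% in these data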;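 further: 0% = DMSO-only wells as the low control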
# PLC-gamma1 inh – PLC-gamma1 (human) inhibition, primary screen; P19174; purified PLC-gamma1, fluorogenic substrate, fluorescence; inhibition, % at 12.2 µM; hit rate 0.84% among 370,000; in the data active means inhibition above about 9.5%
# Target sequence (P19174 whole entry, looked up): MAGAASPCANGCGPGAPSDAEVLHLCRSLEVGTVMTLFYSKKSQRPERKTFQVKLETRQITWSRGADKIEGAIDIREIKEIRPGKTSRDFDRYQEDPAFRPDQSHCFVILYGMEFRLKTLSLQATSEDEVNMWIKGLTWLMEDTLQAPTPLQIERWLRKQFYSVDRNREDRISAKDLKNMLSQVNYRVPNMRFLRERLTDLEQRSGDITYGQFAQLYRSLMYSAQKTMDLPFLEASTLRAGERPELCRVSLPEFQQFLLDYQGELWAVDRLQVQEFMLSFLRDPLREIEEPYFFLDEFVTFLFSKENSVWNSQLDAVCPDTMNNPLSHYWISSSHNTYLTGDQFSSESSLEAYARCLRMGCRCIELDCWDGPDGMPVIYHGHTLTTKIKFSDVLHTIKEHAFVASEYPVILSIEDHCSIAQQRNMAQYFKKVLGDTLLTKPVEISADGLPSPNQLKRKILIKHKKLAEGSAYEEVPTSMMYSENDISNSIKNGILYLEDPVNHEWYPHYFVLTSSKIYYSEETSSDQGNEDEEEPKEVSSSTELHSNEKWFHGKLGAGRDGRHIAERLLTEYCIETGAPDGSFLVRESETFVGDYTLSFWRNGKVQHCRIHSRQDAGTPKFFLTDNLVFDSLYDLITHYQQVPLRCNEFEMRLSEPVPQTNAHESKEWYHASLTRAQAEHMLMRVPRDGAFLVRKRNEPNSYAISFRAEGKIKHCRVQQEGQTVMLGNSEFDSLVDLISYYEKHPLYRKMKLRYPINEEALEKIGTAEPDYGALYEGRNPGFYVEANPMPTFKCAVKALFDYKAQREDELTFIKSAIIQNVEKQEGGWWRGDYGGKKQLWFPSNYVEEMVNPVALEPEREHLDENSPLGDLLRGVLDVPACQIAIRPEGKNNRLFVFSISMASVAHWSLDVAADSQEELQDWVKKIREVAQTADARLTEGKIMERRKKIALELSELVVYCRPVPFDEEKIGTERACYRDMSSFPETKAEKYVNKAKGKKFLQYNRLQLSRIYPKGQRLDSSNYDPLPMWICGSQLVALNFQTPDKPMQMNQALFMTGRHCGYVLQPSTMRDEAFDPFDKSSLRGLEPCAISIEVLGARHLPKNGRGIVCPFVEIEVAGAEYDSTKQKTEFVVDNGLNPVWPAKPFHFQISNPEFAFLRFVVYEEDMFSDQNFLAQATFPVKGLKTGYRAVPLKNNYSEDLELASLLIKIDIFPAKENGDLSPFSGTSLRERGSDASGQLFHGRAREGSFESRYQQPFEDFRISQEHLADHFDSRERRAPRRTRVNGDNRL
# DDE Tn6 FP ctr – counter-screen hit for Tn6 peptide-fibrin DD(E) binding disruption. shares compounds with DDE Tn6 FP inh. TRITC-Tn6 fluorescence polarization displacement; 0% = median of compound wells, not DMSO. inhibition, % at 8.3 µM. hit rate 2% among 680. AID 720621;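 active means inhibition above the mean of test compounds lying between the control limits plus 3 SD of those, cut at about 14% in these data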;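 further: 0% = median of compound wells and 100% = wells with Aha-Tn7 blocking peptide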
# Tn6 DDE conf – DD(E)-Tn6 binding inhibition, FP confirmation | shares compounds with DDE Tn6 FP inh | FP displacement of TRITC-Tn6 peptide from DD(E); 0% = per-plate median of test wells | inhibition, % at 8.3 µM | hit rate 10% among 680;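 active means inhibition above the mean of compounds lying within the control limits plus 3 SD, cut at about 16% in these data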;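 further: 100% = high control wells holding a competing inhibitor peptide at 10 µM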
# ADAM10 confirm – confirmation of inhibitors of human ADAM10. shares compounds with ADAM10 inh. ADAM10 QFRET peptide cleavage, EDANS fluorescence. inhibition, % at 6.95 µM. hit rate 1% among 2,100;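 active means inhibition above about 20% chosen separately for each screening run, limit read from the data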;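 further: 0% = DMSO wells and 100% = marimastat wells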
# ADAM17 ctr – ADAM17 inhibition, counter-screen for ADAM10 exosite hits; shares compounds with ADAM10 inh; ADAM17 QFRET peptide cleavage, EDANS fluorescence; inhibition, % at 6.95 µM; hit rate 0.5% among 2,100;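 active means mean triplicate inhibition above the solvent-only control wells' mean plus 3 SD, cut at about 12% in these data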;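 further: 0% = DMSO wells and 100% = marimastat wells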
# ADAM10 ctr – counter-screen for ADAM17 exosite inhibitors: inhibitors of human ADAM10 | hit rate 47% among 2,900 | AID 743256 | shares compounds with ADAM17 inh | recombinant ADAM10, EDANS/DABCYL FRET peptide cleavage, 3 h | inhibition, % at 6.95 µM;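 active means mean inhibition over the triplicate runs exceeds the activity threshold set in the earlier primary screen, cut at about 20% in these data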;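 further: 0% = DMSO wells and 100% = marimastat wells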
# ADAM17 confirm – confirmation of inhibitors of human ADAM17. recombinant ADAM17, EDANS/DABCYL QFRET peptide cleavage. AID 743257. shares compounds with ADAM17 inh. hit rate 65% among 2,900. inhibition, % at 6.95 µM;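 active means mean inhibition across replicates above the hit cutoff set in the primary screen, cut at about 8.5% in these data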;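 further: 0% = DMSO wells and 100% = marimastat wells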
# PLCg1 ctr – PLC-gamma1 inhibition, counter-screen for PLC-beta3 hits; shares compounds with PLC-gamma1 inh; purified PLC-gamma1, fluorogenic substrate, fluorescence; inhibition, % at 12.3 µM; hit rate 3.1% among 3,300; AID 743258; in the data active means inhibition above about 9.5%
# PLCb3 confirm – human PLC-beta3 inhibition, confirmation | inhibition, % at 12.3 µM | hit rate 1% among 3,300 | shares compounds with PLC-gamma1 inh | AID 743261 | purified PLC-beta3, fluorogenic substrate fluorescence
# Numbers without * were called inactive; . = no result shown; + = active, no number. This is a sample that favours compounds with a hit; in the whole collection about 2.3% have one here. Unless noted, no stated cut-off is given here; in the data, active means inhibition above about 11%; inactive means the rest.
SMILES,DDE Tn7 FP inh,ADAM10 inh,DDE Tn6 FP inh,PLC-beta3 inh,ADAM17 inh,PLC-gamma1 inh,DDE Tn6 FP ctr,Tn6 DDE conf,others
OCCN1CCN(CCOc2cccc(Cl)c2)CC1,-7,3,17*,3,0,2,0,-4,
COc1ccc(NC(=O)CSc2ncnc3scc(-c4ccc(C)cc4)c23)cc1OC,-2,2,6,1,1,-1,.,.,
Cc1ccc(-c2cc(C(=O)NN=Cc3cccc(OCc4ccccc4)c3)[nH]n2)cc1C,-6,7,20*,-1,11*,1,8,16*,ADAM10 ctr=15;ADAM17 confirm=12*
CCCCOc1ccc(C(=O)NC2CCCCN(CC)C2=O)cc1 (centres undefined),3,-1,4,3,-1,2,.,.,
C#CC1(O)C2C=C(OC)C(=O)C1C(c1ccccc1)C2C (centres undefined),4,-4,2,0,-4,1,.,.,
CNC(=O)c1cc(Oc2ccc(NC(=O)Nc3ccc(Cl)c(C(F)(F)F)c3)cc2)ccn1,-2,25*,34*,0,16*,3,-1,-2,ADAM10 confirm=7;ADAM17 ctr=2;ADAM10 ctr=35*;ADAM17 confirm=20*
CCOC(=O)C1(C)C=C(Nc2ccc(O)cc2)C(=O)N1c1ccc(O)cc1 (centres undefined),3,-6,24*,-54,-6,-40,-1,-15,
CCOC(=O)[C@]12CCCCC/C=C\1N(CCc1ccc(Cl)cc1)C(=O)[C@H]2CC(=O)N1CCN(C(=O)c2ccco2)CC1,3,-2,1,-1,0,1,.,.,
COc1cccc(N2CCN(S(=O)(=O)c3cc4c(cc3Cl)NC(=O)CO4)CC2)c1,10,8,-2,7,3,2,.,.,
COC(=O)C[C@H]1CC[C@H]2[C@H](COc3ccc(NC(=O)C4CCOCC4)cc3C(=O)N2C)O1,1,-13,-6,3,-3,6,.,.,
COc1ccc(C(=O)N(Cc2ccccc2)c2cccc(C)c2)cc1,1,-10,17*,-4,3,-2,1,-3,
O=S1(=O)c2c(NCc3ccco3)cccc2Oc2ccccc2CN1Cc1cn(Cc2ccc(F)cc2)nn1,2,-1,3,-50,1,-39,.,.,
Cc1ccc(-c2cc(C(=O)NN=Cc3cccc(Oc4ccccc4)c3)[nH]n2)cc1C,1,13,19*,4,7,2,4,0,
O=C(CCC(=O)N1CCN(S(=O)(=O)c2ccc(Cl)cc2)CC1)Nc1ccc2ccccc2c1,0,22*,-6,-1,6,4,.,.,ADAM10 confirm=5;ADAM17 ctr=2
O=S(=O)(c1ccc(NC(=S)NCCC(c2ccccc2)c2ccccc2)cc1)N1CCOCC1,4,21*,17*,-1,15*,0,1,-18,ADAM10 confirm=11;ADAM17 ctr=4;ADAM10 ctr=31*;ADAM17 confirm=17*
O=C(c1cc(-c2ccccc2)on1)N1CCC(Oc2cccnc2)CC1,-3,1,0,1,0,-1,.,.,
COC(=O)C[C@H]1CC[C@@H]2[C@@H](COc3ccc(NC(=O)c4ccccc4)cc3C(=O)N2C)O1,-6,-3,7,4,-2,2,.,.,
Cc1cccc(NS(=O)(=O)c2ccc3[nH]c(=O)cc(C(=O)OC(C)C(=O)Nc4ccc([N+](=O)[O-])cc4)c3c2)c1 (centres undefined),-4,25*,50*,-11,15*,4,8,-3,ADAM10 confirm=10;ADAM17 ctr=4;ADAM10 ctr=4;ADAM17 confirm=12*
Cc1ccc([N+](=O)[O-])cc1-c1[nH]c(-c2ccc(O)c(O)c2)nc1-c1ccccc1,3,21*,6,7,8.8*,9.7*,.,.,ADAM10 confirm=6;ADAM17 ctr=2;ADAM10 ctr=28*;ADAM17 confirm=13*;PLCg1 ctr=4;PLCb3 confirm=7
O=C(CSc1ccc2nnc(CCNC(=O)c3ccccc3)n2n1)NCc1ccco1,2,-1,-4,-3,-1,-1,.,.,
CC1(C)CCN2CCC(C)(C)c3c(O)ccc1c32,8,-30,30*,-58,-12,-46,2,4,
C=CCN1C(=O)[C@@H](CC(=O)NCCCN2CCCC2=O)[C@]2(C(=O)OCC)CCCCC/C=C/12,2,-1,-3,0,-1,-4,.,.,
COc1cc(NCCCC(C)N)c2ncccc2c1 (centres undefined),1,-10,52*,-30,-4,-15,-1,20*,
CC(=O)Nc1ccc(C(=O)OCc2ccc(Cl)cc2)cc1,4,14,-1,0,4,3,.,.,
CC(=O)N1CCN=C1SCc1ccc(Br)cc1,8,-1,20*,-1,-2,3,3,2,
Cc1ccc(NC(=O)C(OC(=O)c2ccc(NC(N)=O)cc2)c2ccccc2)cc1Cl (centres undefined),0,32*,34*,2,18*,5,1,-1,ADAM10 confirm=7;ADAM17 ctr=2;ADAM10 ctr=11;ADAM17 confirm=9.7*
Cc1c(NC(=O)C2CCCN(S(=O)(=O)c3ccc(Cl)s3)C2)c(=O)n(-c2ccccc2)n1C (centres undefined),6,-15,-10,0,-2,0,.,.,
N#CCC[C@@H]1CC[C@]2(CCCN(C(=O)C3CCCCC3)C2)O1,1,-7,-1,1,-4,-4,.,.,
CC(=O)N1CCSc2ccc(S(=O)(=O)NCCc3cccc(C)c3)cc21,0,6,16*,-3,3,16*,-1,-2,PLCg1 ctr=-1;PLCb3 confirm=-1
